The results in this text go back to PMC5221799 (International Journal of Nanomedicine, 2016).

The subject of series [1] is MCF7/ADR (Dox-resistant) cells. Description: CCK-8 cytotoxicity assay in MCF7/ADR cells. In kind it is cell-based, human. As to conditions: for IC50: read-out: IC50 of Dox or equivalent NLS-Dox, MCF7/ADR cells, CCK-8, mean ± SD (n=5). Summed up:
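CCK-8 assay in MCF7 and MCF7/ADR cells (Dox withdrawn from resistant line 1 week prior). Cells seeded at 0.5×10^4/well, grown overnight, then exposed to a concentration range for 48 or 96 h. CCK-8 was added for 1 h at 37°C and A450 read. Viability = (Asample−Ablank)/(Anon-treated−Ablank)×100%. n=5.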

For a further series, the system named is MCF7/ADR cells. Description: Annexin V-FITC/propidium iodide apoptosis assay by flow cytometry. Format: cell-based, human. To be noted: 48 hours of incubation, Dox 20 μM. The procedure, abridged:
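MCF7/ADR cells (DMEM, 10% FBS; resistance kept with 1 μg/mL Dox, withdrawn 1 week before use) seeded at 10^5 cells/well and left 24 h. Treated with free Dox or nanoparticles (Dox 20 μM and/or anti-miR21 213.3 nM) for 48 h. Cells were washed, trypsinised, and stained with annexin V–FITC/PI for 15 min at room temperature in the dark, then analysed by flow cytometry. Untreated cells served as blanks; three repeats.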
On the technique in general: A flow cytometer gives signals particle by particle.

The test system of a further series is MCF7/ADR xenografts. Nature of the series: In vivo antitumor efficacy in MCF7/ADR xenografts. Set-up: species or system BALB/c nude mice. To be noted: tail vein every 3 days five times, n=6.

Where two headings read alike, the source gives them in different places.

For orientation: IC50 means the concentration at which inhibition is half-maximal. As to `COc1cccc2c1C(=O)c1c(O)c3c(c(O)c1C2=O)C[C@@](O)(C(=O)CO)C[C@@H]3O[C@H]1C[C@H](N)[C@H](O)[C@H](C)O1` [Free Dox, doxorubicin], the “IC50 in MCF7/ADR cells relative to parent MCF7 cells” value in series [1] (48 hours incubation) is recorded as “over 20 fold”. For the same molecule, the results for the IC50 in series [1] (48 hours) and in series [1] (96 hours) were 49.4 ± 2.58 µM and 30 ± 1.46 µM, respectively. Moreover, the apoptotic cells in the series with MCF7/ADR cells is 10.75%. In addition, the “effect on growth of MCF7/ADR xenografts” value in the series on MCF7/ADR xenografts (free Dox 7.6 mg/kg) is given as “slight inhibitory effect”. Further, the “body weight change of tumor-bearing mice” value in the series with MCF7/ADR xenografts (measured for 3 weeks) is “significant weight loss”.
